Experimental data: ChEMBL document CHEMBL1135562, “Cyclic acid anhydrides as a new class of potent, selective and non-peptidic inhibitors of geranylgeranyl transferase” (Bioorg Med Chem Lett, 2002)

Experiments:
[1] = biological target: T1, Protein farnesyltransferase (Homo sapiens, UniProt P49354+P49356); test: In vitro inhibition of farnesyl-protein transferase; assay type: protein-complex assay
Procedure, shortened: (§1)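 Recombinant human FPTase; substrate recombinant human wild-type H-Ras with [1-(n)-3H]farnesylpyrophosphate (555 GBq/mmol). Enzyme activity is the [3H]farnesyl transferred to Ras, measured by filter binding. IC50 is the concentration giving 50% inhibition of specific activity, fitted by non-linear regression to a dose–response curve.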

[2] = biological target: T2, Geranylgeranyl transferase type I (Homo sapiens, UniProt P49354+P53609); test: In vitro inhibition of geranylgeranyl-protein transferase type-I; assay type: protein-complex assay
Procedure, shortened: (§2)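 Recombinant human GGPTase-I; substrate recombinant human H-Ras CVLL with [1-(n)-3H]geranylgeranylpyrophosphate (615 GBq/mmol). Activity is the [3H]geranylgeranyl transferred to Ras, measured by filter binding. IC50 is the concentration inhibiting specific activity by 50%, derived by non-linear regression fit to a dose–response curve.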

[3] = biological target: T1, Protein farnesyltransferase; test: In vitro inhibition of Farnesyltransferase; assay type: protein-complex assay; procedure, shortened: as §1
[4] = biological target: T2, Geranylgeranyl transferase type I; test: In vitro inhibition of Geranylgeranyl transferase type I; assay type: protein-complex assay; procedure, shortened: as §2
[5] = In vitro inhibition of geranylgeranyl-protein transferase type-II; design: species or system Homo sapiens
[6] = biological target: T3, Protein farnesyl/geranylgeranyl transferase (Homo sapiens) (UniProt P49354+P49356+P53609); test: Ratio of human Farnesyltransferase to human Geranylgeranyl transferase type I activity as IC50; 166:252; assay type: protein-complex assay
[7] = biological target: T3, Protein farnesyl/geranylgeranyl transferase (Homo sapiens); test: Ratio of human Farnesyltransferase to human Geranylgeranyl transferase type I activity as IC50; 900:500; assay type: protein-complex assay

SMILES | IC50 [1] | IC50 [2] | further results
CC(C)=CCC/C(C)=C/C=C1\CCC(C(=O)O)C(C(=O)O)C1 (configuration not stated) | > 1000 µM | 420 µM | –
CC(C)CCCC(C)CCCC(C)CCCC1=CCC(C(=O)O)C(C(=O)O)C1 (configuration not stated) | > 1000 µM | > 1000 µM | –
CC(C)=CCCC1=CCC2C(=O)OC(=O)C2C1 (configuration not stated) | 449 µM | 40.2 µM | –
CC(C)=CCC/C(C)=C/CCC1=CCC2C(=O)OC(=O)C2C1 (configuration not stated) [listing 1 of 2 here] | – | – | IC50 [3]: 9 µM; IC50 [4]: 503 µM
CCCCCCCCCCCCCC/C(C(=O)O)=C(\C)C(=O)O [CHAETOMELLIC ACID A] | – | 92 µM | IC50 [5]: 34 µM
CCCCCCCCCCCC(=O)OC(=O)CCCCCCCCCCC [DODECANOIC ANHYDRIDE] | 854 µM | 229 µM | –
CCCCCCCCCCCCC(C(=O)O)C(C(=O)O)C(=O)O (configuration not stated) | – | – | Ratio [6]: 0.66
COC(=O)C1CC=C(CCC=C(C)C)CC1C(=O)OC (configuration not stated) | – | – | Ratio [7]: 1.8
C=C1CC(=O)OC1=O [ITACONIC ANHYDRIDE] | > 1000 µM | > 1000 µM | –
CC(C)=CCC/C(C)=C/CCC1=CCC2C(=O)OC(=O)C2C1 (configuration not stated) [listing 2 of 2 here] | 190 µM | 136 µM | –
COC(=O)C1CC=C(CCCC(C)CCCC(C)CCCC(C)C)CC1C(=O)OC (configuration not stated) | – | > 1000 µM | –
CC(C)=CCCC1=CCC(C(=O)O)C(C(=O)O)C1 (configuration not stated) | > 1000 µM | 900 µM | –
CCCCCCCCC/C=C/CC1CC(=O)OC1=O (configuration not stated) | > 1000 µM | 401 µM | –
CC(C)CCCC(C)CCCC(C)CCCC1=CCC2C(=O)OC(=O)C2C1 (configuration not stated) | > 1000 µM | 20.8 µM | –
CCCCCCCCC/C=C/CC(CC(=O)O)C(=O)O (configuration not stated) | 402 µM | > 1000 µM | –
